Tests used:
[1] = system: SARS-CoV-2; assay: Antiviral activity against SARS COV-2 infected in monkey vero cells assessed as reduction in virus-induced cytopathic effect preincubated with virus for 1 hr followed by cell infection and measured after 5 days by microscopic analysis; format: functional, organism-based; settings: Severe acute respiratory syndrome coronavirus 2, Vero
[2] = system: Vero; assay: Cytotoxicity in African green monkey Vero cells assessed as reduction in cell viability measured after 5 days by resazurin dye based assay; settings: chlorocebus sabaeus, vero, 120 h; time 5 day
In short: (§1)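 Cells (about 10⁵/well, 5% FBS) were added to two-fold compound dilutions (eight concentrations from 100 μM; DMSO control) and held 5 days at 36.5 °C in CO2. Medium was then replaced with resazurin (25 μg/mL) for 4 h and stopped with SDS. Fluorescence was read at Ex 525 / Em 580–640 nm, with background wells without resazurin subtracted. Done in two replicates; CC50 calculated.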

[3] = system: Human betaherpesvirus 5; assay: Antiviral activity against Human cytomegalovirus Davis; format: functional, organism-based; settings: Human betaherpesvirus 5, Davis
In short: (§2)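 Confluent HEL cultures received 100 CCID50 or 20 PFU of virus, with 2 h adsorption before inoculum removal. Cells were then incubated with compound from 100 μM downward. Cytopathicity or plaques were scored once untreated infected controls reached completion.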

[4] = system: HEL; assay: Cytotoxicity against human HEL cells assessed as reduction in cell viability measured after 3 days by beckman coulter counting method; format: cell-based; settings: 72 h, time 3 day
In short: (§3)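 Cells were seeded at 5 × 10³/well, grown 24 h, then exposed to compound from 100 μM downward for 3 days at 37 °C. Cell number was counted with a Coulter counter.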

[5] = system: Human alphaherpesvirus 3; assay: Antiviral activity against Varicella zoster virus assessed as inhibition of viral replication; format: functional, organism-based
[6] = system: Human alphaherpesvirus 3; assay: Antiviral activity against thymidine kinase deficient Varicella zoster virus; format: functional, organism-based; in short: as §2
[7] = Cytotoxicity in pig PEK cells assessed as reduction in cell viability measured after 5 days by resazurin dye based assay; parameters: species or system Sus scrofa, Kidney; settings: 120 h, time 5 day; in short: as §1
[8] = system: Respiratory syncytial virus; assay: Antiviral activity against Respiratory syncytial virus assessed as reduction in virus-induced cytopathic effect by MTS assay; format: functional, organism-based; settings: human respiratory syncytial virus
[9] = system: Omsk hemorrhagic fever virus; assay: Antiviral activity against Omsk hemorrhagic fever virus infected in pig PEK cells assessed as reduction in virus plaque formation preincubated with virus for 1 hr followed by cell infection and measured after 1 hr by crystal violet staining based assay; format: functional, organism-based
[10] = system: HEp-2; assay: Cytotoxicity in human Hep2 cells assessed as reduction in cell viability measured after 3 days by beckman coulter counting method; format: functional; settings: HEp-2, 72 h, time 3 day
In short: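 Hep2 cells seeded at 5 × 10³ cells/well and allowed to grow 24 h, then exposed to compound dilutions starting at 100 μM for 3 days at 37 °C. Cell number measured by Coulter counter.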

[11] = system: Influenza A virus; assay: Antiviral activity against Influenza A virus (H1N1) infected in MDCK cells assessed as reduction in cytopathic effect preincubated with cells for 1 hrs followed by viral addition and measured after 24 hrs by Reed-Muench method; format: functional, organism-based
In short: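 MDCK monolayers were pre-incubated 1 h at 37 °C with 3-fold compound dilutions (from 2 mg/mL DMSO stock), then infected at MOI 1 for 24 h. Supernatant yield was titrated by 10-fold dilutions on fresh MDCK for 72 h. Titre was read by hemagglutination with 1% chicken erythrocytes and calculated by Reed-Muench as TID50 per 100 μL.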

[12] = system: Powassan virus; assay: Antiviral activity against Powassan virus infected in pig PEK cells assessed as reduction in virus plaque formation preincubated with virus for 1 hr followed by cell infection and measured after 1 hr by crystal violet staining based assay; format: functional, organism-based
[13] = system: Human betaherpesvirus 5; assay: Antiviral activity against Human cytomegalovirus AD169; format: functional, organism-based; settings: Human betaherpesvirus 5, AD169; in short: as §2
[14] = system: Tick-borne encephalitis virus; assay: Antiviral activity against Tick-borne encephalitis virus infected in pig PEK cells assessed as reduction in virus plaque formation preincubated with virus for 1 hr followed by cell infection and measured after 1 hr by crystal violet staining based assay; format: functional, organism-based
[15] = Selectivity index, ratio of CC50 for pig PEK cells to EC50 for Antiviral activity against Tick-borne virus encephalitis infected in pig PEK cells; format: toxicity, cell-based; settings: read-out: Ratio CC50/EC50
[16] = system: Human alphaherpesvirus 3; assay: Antiviral activity against thymidine kinase positive Varicella zoster virus; format: functional, organism-based; in short: as §2
[17] = system: Chikungunya virus; assay: Antiviral activity against Chikungunya virus infected in African green monkey Vero cells assessed as reduction in virus plaque formation preincubated with virus for 1 hr followed by cell infection and measured after 1 hr by crystal violet staining based assay; format: functional, organism-based
[18] = Selectivity index, ratio of CC50 for pig PEK cells to EC50 for Antiviral activity against Powassan virus infected in pig PEK cells; format: toxicity, cell-based; settings: read-out: Ratio CC50/EC50
[19] = Selectivity index, ratio of CC50 for pig PEK cells to EC50 for Antiviral activity against Omsk hemorrhagic fever virus infected in pig PEK cells; format: toxicity, cell-based; settings: read-out: Ratio CC50/EC50
[20] = system: MDCK; assay: Cytotoxicity in dog MDCK cells assessed as reduction in cell viability measured after 3 days by beckman coulter counting method; format: cell-based, Canis lupus familiaris; settings: mdck, 72 h, time 3 day; in short: as §3
[21] = Selectivity index, ratio of CC50 for human HEL cells to EC50 for antiviral activity against thymidine kinase deficient Varicella zoster virus; format: toxicity; settings: read-out: Ratio CC50/EC50
[22] = Selectivity index, ratio of CC50 for human HEL cells to EC50 for antiviral activity against thymidine kinase positive Varicella zoster virus; format: toxicity; settings: read-out: Ratio CC50/EC50
[23] = Selectivity index, ratio of CC50 for African green monkey Vero cells to EC50 for Antiviral activity against Chikungunya virus infected in African green monkey Vero cells; format: toxicity; settings: read-out: Ratio CC50/EC50

NCCOc1cccc2c1Nc1nc(=O)n([C@H]3C[C@H](O)[C@@H](CO)O3)cc1O2
EC50 [1]: 1.12 µM | CC50 [2]: 1.81 µM

Nc1ccn(C[C@@H](CO)OCP(=O)(O)O)c(=O)n1 [CIDOFOVIR]
EC50 [3]: 0.61 µM | CC50 [4]: > 300 µM

CCCCCCCc1cc2cn([C@H]3C[C@H](O)[C@@H](CO)O3)c(=O)nc2o1
EC50 [5]: 0.027 µM

O=c1nc(NO)ccn1[C@@H]1O[C@H](CO)[C@@H](O)[C@H]1O [N-HYDROXYCYTIDINE]
EC50 [1]: 7.4 µM | CC50 [2]: > 100 µM

COc1ccc(C(OCCOCn2cc3c(nc2=O)Nc2ccccc2O3)(c2ccccc2)c2ccc(OC)cc2)cc1
EC50 [1]: > 100 µM | EC50 [6]: > 100 µM | CC50 [7]: > 100 µM | EC50 [8]: > 100 µM | CC50 [2]: > 100 µM | EC50 [9]: 21.4 µM | CC50 [10]: > 100 µM | EC50 [11]: 14 µM | EC50 [12]: 21 µM | EC50 [13]: > 100 µM | EC50 [3]: > 100 µM | EC50 [14]: 36 µM | selectivity ratio [15]: > 2 | EC50 [16]: > 100 µM | EC50 [17]: > 50 µM | selectivity ratio [18]: > 5 | selectivity ratio [19]: > 4 | CC50 [20]: > 100 µM | CC50 [4]: > 100 µM

Nc1nc(O)c2ncn(COC(CO)CO)c2n1 [GANCICLOVIR]
EC50 [13]: 19 µM | EC50 [3]: 1.79 µM | CC50 [4]: > 300 µM

COc1ccc(C(OC[C@H]2O[C@@H](n3cc4c(nc3=O)Nc3ccccc3O4)[C@H](OC)[C@@H]2O)(c2ccccc2)c2ccc(OC)cc2)cc1
EC50 [1]: 12.4 µM | CC50 [2]: 26.5 µM

CO[C@@H]1[C@H](O)[C@@H](CO)O[C@H]1n1cc2c(nc1=O)Nc1ccccc1O2
EC50 [1]: > 100 µM | CC50 [2]: > 100 µM

COc1ccc(C(OC[C@H]2O[C@@H](n3cc4c(nc3=O)Nc3ccccc3O4)[C@H](O)[C@@H]2O)(c2ccccc2)c2ccc(OC)cc2)cc1
EC50 [1]: 11.5 µM | CC50 [2]: 15.9 µM

NC(=O)c1ncn([C@@H]2O[C@H](CO)[C@@H](O)[C@H]2O)n1 [RIBAVIRIN]
EC50 [8]: 2 µM | CC50 [10]: 250 µM

CCCCCCCCCCOc1ccc2c(c1)N(C)c1nc(=O)n([C@H]3C[C@H](O)[C@@H](CO)O3)cc1O2
EC50 [1]: > 100 µM | EC50 [6]: 15.1 µM | CC50 [7]: 79 µM | EC50 [8]: > 100 µM | selectivity ratio [21]: > 6 | CC50 [2]: 59 µM | CC50 [10]: > 100 µM | selectivity ratio [22]: > 11 | EC50 [11]: 23 µM | EC50 [12]: 0.45 µM | EC50 [13]: > 20 µM | EC50 [3]: 20 µM | EC50 [14]: 5.4 µM | EC50 [16]: 10.7 µM | EC50 [17]: 0.71 µM | CC50 [20]: > 40 µM | selectivity ratio [23]: 83 | CC50 [4]: > 100 µM

Nc1nc2c(ncn2COCCO)c(=O)[nH]1 [ACYCLOVIR]
EC50 [5]: 0.009 µM | CC50 [4]: > 300 µM

O=c1nc2c(cn1[C@@H]1O[C@H](CO)[C@@H](O)[C@H]1O)Oc1ccccc1N2
EC50 [1]: > 100 µM | CC50 [2]: > 100 µM

— ChEMBL document CHEMBL4842312, “Phenoxazine nucleoside derivatives with a multiple activity against RNA and DNA viruses” (Eur J Med Chem, 2021)
